14 molecules from ChEMBL document CHEMBL1147426, “Thiazoles and thiopyridines: novel series of high affinity h5HT(7) ligands” (Bioorg Med Chem Lett, 2004) can be followed below.

Common to all, as to assay type: cell-based
One assay addresses D(2) dopamine receptor (Homo sapiens, UniProt P14416). As to the kind of experiment: Binding affinity towards human dopamine receptor D2 by the displacement of [3H]spiperone radioligand from the cloned receptor expressed in CHO cells. Put shortly: (§1)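 Affinities are given as the geometric mean of 3–6 independent determinations; some values rest on only 2 determinations.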
(Displacement assays read how much labelled ligand stays bound in the presence of the test substance.)

For assay [1], the target named is T1, 5-hydroxytryptamine receptor 1A (Homo sapiens, UniProt P08908).
T1 sequence (P08908 whole entry): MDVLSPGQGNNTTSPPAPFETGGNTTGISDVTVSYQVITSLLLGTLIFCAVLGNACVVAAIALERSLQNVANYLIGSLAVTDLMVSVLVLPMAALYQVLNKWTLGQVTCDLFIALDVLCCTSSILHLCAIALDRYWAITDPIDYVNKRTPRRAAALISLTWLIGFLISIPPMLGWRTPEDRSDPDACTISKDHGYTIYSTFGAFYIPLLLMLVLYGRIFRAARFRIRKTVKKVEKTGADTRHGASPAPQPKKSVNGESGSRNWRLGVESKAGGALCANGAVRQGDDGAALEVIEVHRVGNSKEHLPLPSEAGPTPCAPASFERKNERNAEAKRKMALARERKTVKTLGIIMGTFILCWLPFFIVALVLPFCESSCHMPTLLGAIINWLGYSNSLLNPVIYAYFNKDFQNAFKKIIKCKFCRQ
As to the kind of experiment: Binding affinity towards human 5-hydroxytryptamine 1A receptor by the displacement of [3H]5-HT radioligand from the cloned receptor expressed in HeLa cells. Put shortly:
as §1

For assay [2], the target named is 5-hydroxytryptamine receptor 7 (Homo sapiens, UniProt P34969). As to the kind of experiment: Binding affinity towards human 5-hydroxytryptamine 7 receptor by the displacement of [3H]-5-HT radioligand from the cloned receptor expressed in CHO cells.
The target of assay [3] is 5-hydroxytryptamine receptor 2A (Homo sapiens, UniProt P28223). Briefly: Binding affinity towards human 5-hydroxytryptamine 2A receptor by the displacement of [3H]ketanserin radioligand from the cloned receptor expressed in CHO cells. The method in brief:
as §1

Sequence of D(2) dopamine receptor (P14416 whole entry): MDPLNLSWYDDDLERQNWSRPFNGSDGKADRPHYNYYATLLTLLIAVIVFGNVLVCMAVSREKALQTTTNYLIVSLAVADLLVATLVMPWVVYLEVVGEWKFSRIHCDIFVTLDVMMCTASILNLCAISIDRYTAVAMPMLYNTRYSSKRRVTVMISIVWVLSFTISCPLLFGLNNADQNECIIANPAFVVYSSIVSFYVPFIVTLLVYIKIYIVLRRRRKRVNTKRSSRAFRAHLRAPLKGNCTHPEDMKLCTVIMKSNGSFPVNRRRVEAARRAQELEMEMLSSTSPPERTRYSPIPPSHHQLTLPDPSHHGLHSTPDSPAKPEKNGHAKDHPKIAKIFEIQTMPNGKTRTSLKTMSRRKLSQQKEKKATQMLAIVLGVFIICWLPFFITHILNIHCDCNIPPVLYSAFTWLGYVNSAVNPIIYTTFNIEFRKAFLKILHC
Sequence of 5-hydroxytryptamine receptor 7 (P34969 whole entry): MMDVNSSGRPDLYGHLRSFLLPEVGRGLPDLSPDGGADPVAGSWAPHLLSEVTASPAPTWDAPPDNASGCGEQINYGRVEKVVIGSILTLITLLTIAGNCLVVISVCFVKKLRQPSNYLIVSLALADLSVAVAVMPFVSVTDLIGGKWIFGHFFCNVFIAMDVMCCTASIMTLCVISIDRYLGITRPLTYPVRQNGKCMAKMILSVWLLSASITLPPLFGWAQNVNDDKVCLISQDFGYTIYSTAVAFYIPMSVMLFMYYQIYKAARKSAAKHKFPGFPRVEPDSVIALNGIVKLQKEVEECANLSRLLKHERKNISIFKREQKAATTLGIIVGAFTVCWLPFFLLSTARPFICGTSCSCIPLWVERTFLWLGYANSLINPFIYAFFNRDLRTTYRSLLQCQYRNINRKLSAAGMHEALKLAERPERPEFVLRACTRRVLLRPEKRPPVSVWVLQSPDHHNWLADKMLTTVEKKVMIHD
Sequence of 5-hydroxytryptamine receptor 2A (P28223 whole entry): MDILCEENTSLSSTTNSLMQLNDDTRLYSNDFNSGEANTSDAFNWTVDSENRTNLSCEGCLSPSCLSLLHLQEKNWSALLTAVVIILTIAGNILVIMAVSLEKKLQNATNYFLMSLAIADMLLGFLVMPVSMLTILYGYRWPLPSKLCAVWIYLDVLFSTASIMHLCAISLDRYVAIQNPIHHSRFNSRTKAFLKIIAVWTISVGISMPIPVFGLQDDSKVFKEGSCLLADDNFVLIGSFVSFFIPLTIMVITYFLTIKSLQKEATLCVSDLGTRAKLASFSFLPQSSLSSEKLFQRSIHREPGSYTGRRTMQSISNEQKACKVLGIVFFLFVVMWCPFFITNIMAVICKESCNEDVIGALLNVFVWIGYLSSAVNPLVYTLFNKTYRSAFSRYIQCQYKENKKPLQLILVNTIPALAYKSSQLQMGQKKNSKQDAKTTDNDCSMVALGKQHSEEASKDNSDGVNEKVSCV

For the molecule `CN(C)CCSc1cccc(Br)n1`, the Ki at D(2) dopamine receptor was determined as 870 nM; in assay [1] it was 37 nM; in assay [2], 4.1 nM; in assay [3], 270 nM.

In assay [2], `CN(C)CCSc1nnc(-c2ccccc2)o1` had a Ki of more than 4000 nM.

Take `CN(C)CCSc1cccc(C2CCCCC2)n1`: the Ki was 1300 nM on D(2) dopamine receptor, 8.7 nM in assay [1], 0.7 nM in assay [2] and 230 nM in assay [3].

As for `CN(C)CCSc1cccc(C2(O)CCCCC2)n1`, the Ki on D(2) dopamine receptor was more than 1000 nM; in assay [1], 41 nM; in assay [2], 7.2 nM; in assay [3], 480 nM.

For `CN(C)CCSc1n[nH]c(-c2ccccc2)n1`, in assay [2], the Ki came to 1200 nM.

`Cc1sc(SCCN(C)C)nc1-c1ccccc1`: the affinity in assay [2] corresponds to a Ki of 170 nM.

In assay [2], `CN(C)CCSc1nccs1` gave a Ki of 6800 nM.

`CN(C)CCSc1nc(C(C)(C)C)cs1`: the Ki on D(2) dopamine receptor is more than 1000 nM; in assay [1] it was 2200 nM; in assay [2], 22 nM; in assay [3] it was 1200 nM.

`CN(C)CCSc1cccc(-c2ccccc2)n1`: the Ki at D(2) dopamine receptor was found to be 450 nM.

For the molecule `CN(C)CCSc1nc2ccccc2s1`, the Ki at D(2) dopamine receptor is more than 1000 nM; in assay [1], 830 nM; in assay [2], 84 nM; in assay [3] it was 1000 nM.

`CN(C)CCSc1ccnc(-c2ccccc2)c1`: the Ki in assay [1] worked out at 1200 nM; in assay [2] it was 100 nM.

With `CN(C)CCSc1nc(-c2ccccc2)cs1`, the Ki at D(2) dopamine receptor was more than 1000 nM; in assay [1], 210 nM; in assay [2], 12 nM; in assay [3] it was 640 nM.

In the case of `CN(C)CCSc1nc(-c2ccncc2)cs1`, the Ki on D(2) dopamine receptor was 130 nM; in assay [1], 90 nM; in assay [2] it was 27 nM; in assay [3], more than 200 nM.

In assay [2], `CN(C)CCSc1ncc(-c2ccccc2)s1` had a Ki of 3200 nM.

One may read the Ki as a measure of affinity in units of concentration, obtained from inhibition or displacement. A low value points to a stronger hold on the target.
